According to ChEMBL document CHEMBL5154665, “Design, synthesis, biochemical evaluation, radiolabeling and in vivo imaging with high affinity class-IIa histone deacetylase inhibitor for molecular imaging and targeted therapy” (Eur J Med Chem, 2022):

Key:
[1] = molecular target: T1, Polyamine deacetylase HDAC10 (Homo sapiens, UniProt Q969S8); assay: Inhibition of recombinant human HDAC10 using fluorogenic substrate by fluorescence microplate reader assay
T1 sequence (Q969S8 whole entry): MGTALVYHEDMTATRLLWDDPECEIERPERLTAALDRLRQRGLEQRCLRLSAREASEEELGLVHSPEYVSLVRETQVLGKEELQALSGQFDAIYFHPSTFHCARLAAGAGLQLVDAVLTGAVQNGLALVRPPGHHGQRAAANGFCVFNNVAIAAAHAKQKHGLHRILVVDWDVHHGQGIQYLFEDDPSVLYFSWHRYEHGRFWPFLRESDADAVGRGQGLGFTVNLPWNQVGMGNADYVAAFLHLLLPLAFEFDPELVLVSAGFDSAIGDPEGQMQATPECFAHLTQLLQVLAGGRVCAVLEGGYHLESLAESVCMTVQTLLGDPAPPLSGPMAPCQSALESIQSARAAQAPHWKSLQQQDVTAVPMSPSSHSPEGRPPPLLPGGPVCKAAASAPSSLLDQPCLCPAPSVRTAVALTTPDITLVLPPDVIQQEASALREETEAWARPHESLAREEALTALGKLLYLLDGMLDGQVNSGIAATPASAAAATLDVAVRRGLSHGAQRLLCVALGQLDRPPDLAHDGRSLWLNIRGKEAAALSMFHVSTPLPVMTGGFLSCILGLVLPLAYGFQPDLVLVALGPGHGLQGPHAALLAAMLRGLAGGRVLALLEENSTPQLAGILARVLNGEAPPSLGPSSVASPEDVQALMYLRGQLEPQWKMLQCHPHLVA
Method in brief: (§1)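 Recombinant human HDAC isoforms were tested at 9 inhibitor dilutions in commercial fluorogenic enzyme kits, per the manufacturer's protocol. For class IIa enzymes, deacetylation of a TFA-lysine substrate lets trypsin release a fluorophore, read on a microplate reader. IC50 came from a nonlinear fit of % HDAC activity inhibition against compound concentration.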

[2] = Inhibition of HDAC class 2b in human HT-29 cells using Boc-Lys-Ac as substrate incubated for 3 hrs by microplate reader assay; format: cell-based; details: HT-29, 3 h
Histone deacetylase 8 = molecular target: T2, Histone deacetylase 8 (Homo sapiens, UniProt Q9BY41); assay: Inhibition of recombinant human HDAC8 using fluorogenic substrate by fluorescence microplate reader assay; method in brief: as §1
T2 sequence (Q9BY41 whole entry): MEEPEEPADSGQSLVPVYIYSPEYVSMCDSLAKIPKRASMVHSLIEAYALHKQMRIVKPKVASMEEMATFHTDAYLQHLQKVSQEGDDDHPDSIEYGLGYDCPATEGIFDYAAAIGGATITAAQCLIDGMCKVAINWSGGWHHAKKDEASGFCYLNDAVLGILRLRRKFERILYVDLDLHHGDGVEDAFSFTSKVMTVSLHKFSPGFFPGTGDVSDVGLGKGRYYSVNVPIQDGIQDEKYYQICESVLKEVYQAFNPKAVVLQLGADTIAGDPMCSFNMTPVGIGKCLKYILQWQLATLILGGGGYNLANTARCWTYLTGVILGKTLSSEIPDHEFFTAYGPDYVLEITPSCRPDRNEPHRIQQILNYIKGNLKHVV

[3] = Inhibition of HDAC class 2b in human THP-1 cells using TFA-lysine as fluorogenic substrate by fluorescence microplate reader assay; format: cell-based
[4] = molecular target: Class 1 histone deacetylase (Homo sapiens, UniProt Q13547+O15379+Q92769+Q9BY41); assay: Inhibition of HDAC class 1 in human L3.6pl cells using TFA-lysine as fluorogenic substrate by fluorescence microplate reader assay; format: cell-based
Histone deacetylase 2 = Histone deacetylase 2 (Homo sapiens, UniProt Q92769); assay: Inhibition of recombinant human HDAC2 using fluorogenic substrate by fluorescence microplate reader assay; method in brief: as §1
Chain of Histone deacetylase 2 (Q92769 whole entry): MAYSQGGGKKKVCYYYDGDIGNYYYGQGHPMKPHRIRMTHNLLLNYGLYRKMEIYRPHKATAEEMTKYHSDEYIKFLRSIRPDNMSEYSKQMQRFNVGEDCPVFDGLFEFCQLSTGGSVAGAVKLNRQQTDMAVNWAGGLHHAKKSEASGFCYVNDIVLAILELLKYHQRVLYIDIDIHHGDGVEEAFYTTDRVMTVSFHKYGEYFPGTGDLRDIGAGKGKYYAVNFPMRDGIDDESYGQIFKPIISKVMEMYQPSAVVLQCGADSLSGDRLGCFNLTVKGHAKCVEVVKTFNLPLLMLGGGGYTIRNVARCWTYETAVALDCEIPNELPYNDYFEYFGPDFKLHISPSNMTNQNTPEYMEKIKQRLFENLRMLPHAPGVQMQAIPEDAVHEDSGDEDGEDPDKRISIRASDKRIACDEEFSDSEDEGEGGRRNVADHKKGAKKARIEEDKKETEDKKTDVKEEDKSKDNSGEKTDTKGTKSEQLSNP

IC50 [1]: > 5 µM | IC50 [2]: > 50 µM | IC50 (Histone deacetylase 8): > 5 µM | IC50 [3]: > 5 µM | IC50 [4]: > 5 µM | IC50 (Histone deacetylase 2): > 5 µM
SMILES: CC(C)(CNC(=O)c1cccc(-c2noc(C(F)(F)F)n2)c1)c1coc(-c2ccccc2)n1
